High-throughput results (PubChem)
Compounds with a hit are over-represented: about 2.7% of the library has one in this group of screens.
OXTR potentiator: potentiators of human oxytocin receptor. P30559. CHO-OTR cells, Fluo-8 calcium fluorescence, potentiator mode; 0% = oxytocin EC15, 100% = EC100. activation, % at 3 µM. 320,000 compounds, 0.061% hits;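 active = activation above that plate's cutoff, the mean activation of tested compounds plus 3 SD, cut at about 6.6% in these data, passing the limit was not always enough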;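 also: 100% uses oxytocin at 75 nM as the full agonist control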
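System: human OTR in CHO cells / Also added: sub-maximal oxytocin, roughly EC15 / Control set: EC15 oxytocin low, 75 nM oxytocin high / Schedule: 6 min compound pre-incubation at room temperature, 100 s kinetic read / Compound: single-point 3.0 µM / Replication: singlicate / Technique: Fluo-8 calcium dye fluorescence / Read-out basis: % activation of max/min ratio relative to oxytocin controls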
OX1R antag-1: OX1R (human) antagonism; O43613; OX1R-expressing cells, FRET antagonist read-out; inhibition, % at 6.6 µM; 330,000 compounds, 1.8% hits; in the data active = inhibition mostly above about 38%, no sharp cut-off; inactive = mostly below about 40%;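 also: 0% = agonist challenge alone and 100% = reference antagonist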
Target sequence (O43613 whole entry, looked up): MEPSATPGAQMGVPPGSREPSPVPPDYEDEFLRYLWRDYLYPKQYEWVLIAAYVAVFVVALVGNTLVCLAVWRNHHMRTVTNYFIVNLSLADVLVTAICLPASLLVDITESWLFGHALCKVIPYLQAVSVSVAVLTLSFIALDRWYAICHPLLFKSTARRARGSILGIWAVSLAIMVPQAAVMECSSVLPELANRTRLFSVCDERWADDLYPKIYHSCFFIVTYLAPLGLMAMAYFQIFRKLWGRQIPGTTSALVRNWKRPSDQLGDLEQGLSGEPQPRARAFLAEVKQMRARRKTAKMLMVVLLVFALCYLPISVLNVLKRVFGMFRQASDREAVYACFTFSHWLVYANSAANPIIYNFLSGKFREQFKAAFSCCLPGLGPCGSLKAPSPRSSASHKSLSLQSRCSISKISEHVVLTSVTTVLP
CHO parental Ca: signal in parental CHO cells, OX1R antagonist counter-screen; inhibition, % at 5.6 µM; parental CHO-K1, ATP-induced calcium, Fluo-8 fluorescence; 330,000 compounds, 0.63% hits;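 active = inhibition above that plate's mean sample inhibition plus 3 SD, cut at about 26% in these data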;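 also: 0% = ATP-challenged DMSO wells and 100% = DMSO wells without ATP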
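Assay system – parental CHO cells · Reagent – ATP stimulus · Detection – intracellular calcium via Fluo-8 no-wash fluorescent dye · Evaluation – percent inhibition of ATP-evoked calcium rise, normalized to controls · Controls – ATP wells versus no-ATP DMSO wells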
V1R ag counter: counter-screen for oxytocin receptor agonists: human V1a receptor agonists; P37288; CHO-V1R cells, Fluo-8 calcium fluorescence, agonist mode; 0% DMSO, 100% 3 nM vasopressin; activation, % at 3 µM; 320,000 compounds, 0.25% hits;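 active = activation above the mean activation of all tested compounds plus 3 SD, per screening run, cut at about 20% in these data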;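 also: signal is peak over basal fluorescence ratio across a 100 second FLIPR read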
OXTR ag: agonists of human oxytocin receptor; 320,000 compounds, 0.32% hits; CHO-OTR cells, Fluo-8 calcium fluorescence; normalized: DMSO 0%, oxytocin 100%; activation, % at 3 µM;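 active = activation above the mean of all tested compounds plus 3 SD, cutoff set per screening run, cut at about 20% in these data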;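 also: peak over basal fluorescence ratio from a 100 s FLIPR kinetic read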
OX1R antag-2: antagonists of human orexin 1 receptor. CHO/OX1R cells, Fluo-8 calcium fluorescence, orexin A. inhibition, % at 5 µM. 330,000 compounds, 0.43% hits;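 active = inhibition above its plate's threshold, mean inhibition of all tested compounds on the plate plus 3 SD, cut at about 37% in these data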;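 also: 0% = orexin A challenge wells and 100% = SB-334867-A antagonist wells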
Numbers without * were called inactive; . = no result given; + = active, no number.

SMILES	OXTR potentiator	OX1R antag-1	CHO parental Ca	V1R ag counter	OXTR ag	OX1R antag-2
CC(C)(C)Cc1nnc(NC(=O)CCc2ccccc2)s1	1	22	-17	0	-1	-26
CN(C)c1nc(N)nc(CSc2ncc(Cl)cc2Cl)n1	-4	38*	-23	0	-1	6
Cc1ccc(C(C(=O)NCc2ccccc2)N(Cc2cccs2)C(=O)c2ccc3c(c2)OCCO3)cc1 (centres undefined)	-20	58*	6	4	1	13
C[n+]1ccc(/C=C/c2ccccc2O)c2ccccc21	-3	72*	-10	1	1	-15
CC1CCCN(C(=O)CCNS(=O)(=O)c2ccc3c(c2)c(=O)n(C)c(=O)n3C)C1 (centres undefined)	-3	16	-19	1	0	-4
Cc1ccc(C(=O)NC(=S)NNC(=O)c2ccccc2[N+](=O)[O-])cc1	-7	13	2	1	2	-11
CCn1c(SCC(=O)Nc2ccccc2C(=O)OC)nnc1-c1ccc(N)cc1	2	6	-15	0	-1	-6
CC(C)C1Oc2ccccc2N(CC(=O)NC2CCCCC2)C1=O (centres undefined)	0	22	-9	-1	-2	-37
CCC(=O)N(C)/C=C1\Sc2ccccc2C1=O	-8	-2	-5	1	0	-13
COc1ccc(N(CC(=O)N2CCc3ccccc3C2)S(=O)(=O)c2c(C)nn(C)c2C)cc1	-7	42*	-18	2	1	-25
CS(=O)(=O)N(CC(O)CON=C1c2ccccc2-c2ccccc21)c1ccc(F)cc1 (centres undefined)	-9	20	-5	6	8	25
CC(=O)c1cn(-c2ccc([N+](=O)[O-])cc2)c(=O)n(C)c1=O	-2	39*	-8	0	-1	-8
O=C(Nc1cccc2ncccc12)c1ccc([N+](=O)[O-])o1	6	70*	4	0	1	0
Cc1ccc(S(=O)(=O)Oc2cc(N)c3c(n2)CCC3)cc1	-9	2	1	1	-1	4
CC(=O)Oc1ccc2c(c1)Oc1cc(OC(C)=O)ccc1C21OC(=O)c2ccccc21	-9	60*	101*	+	938*	106*
O=[N+]([O-])c1ccc2[nH]c(O)c(N=NC(=S)NCC3CCCO3)c2c1 (centres undefined)	-8	20	-2	0	-1	1
O=C(N/N=C/c1c[nH]c2ccc(Br)cc12)c1ccc2c(c1)OCO2	-4	69*	-9	0	1	0
COc1ccc(NC(=O)NCC(C)CSc2ccc(C)cc2)c(OC)c1 (centres undefined)	-10	4	-37	-1	-1	-28
COc1cc(N2CCCC2)c(OC)cc1/C=C1/NC(=S)NC1=O	-9	25	32*	36*	48*	64*
CCOC(=O)c1csc(-c2sccc2Br)n1	-7	45*	-8	-3	-3	-11
Nc1ccccc1SC1CC(=O)N(c2ccc3c(c2)OCCO3)C1=O (centres undefined)	0	7	-18	0	0	-17
Cc1ccccc1CN(C)C(=O)COC(=O)c1ccc2[nH]c(C)c(C)c2c1	-5	53*	-16	1	1	31
CCn1c(SCC(=O)N2CCCCC2C)nc2c1c(=O)n(C)c(=O)n2C (centres undefined)	-8	27	4	2	2	-25
COc1ccc(OC)c(S(=O)(=O)Oc2ccc(N)c3ccccc23)c1	-5	43*	-3	1	0	-13
O=C(Cn1cc(C(F)(F)F)cc(Cl)c1=O)NCc1ccccc1	-5	5	-5	0	1	3
SMILES	OXTR potentiator	OX1R antag-1	CHO parental Ca	V1R ag counter	OXTR ag	OX1R antag-2
COC(=O)[C@H](Cc1ccccc1)N1C/C=C\COc2c(Cl)cc(Cl)cc2S1(=O)=O	.	32*	-12	.	.	35
COc1cc(-c2nc3c4ccccc4nc(=S)n3[nH]2)cc(OC)c1OC	1	12	-4	-1	0	6
O=[N+]([O-])c1ncccc1OCc1ccc(Br)cc1F	-7	2	0	0	0	-17
O=C(Nc1csc([N+](=O)[O-])c1)Nc1c(Cl)cccc1Cl	-7	23	-6	5	7	-7
CSc1nc(Cl)cc(Nc2ccc(O)cc2)n1	-7	10	-4	-2	-1	-17
COc1cccc(/C=N/Nc2ncnc(Cl)c2N)c1O	-2	54	-3	0	-2	-1
COc1cc(/C=N/NC(=O)CCn2nnc3ccccc32)ccc1O	-6	14	-9	1	1	22
O=C(COC(=O)CN1C(=O)NC2(CCCC2)C1=O)Nc1ccc(C(F)(F)F)cc1[N+](=O)[O-]	-6	41*	-5	6	2	-18
Cc1cc(C)nc(/N=C(\N)Nc2ccc(OCc3ccccc3)cc2)n1	-18	19	89*	77*	75*	105*
Cc1nc(Nc2ccc(Cl)c(Cl)c2)sc1C(=O)Nc1ccccc1	-17	69*	8	5	4	-16
Cc1noc(C)c1COc1ccc(C(=O)OCc2nnc(-c3ccc(Cl)cc3)o2)cc1	-17	39	35*	8	9	54*
CC(C)n1cc(CNC(=O)C2CCC(=O)N(Cc3ccccc3F)C2)cn1 (centres undefined)	-6	-7	-6	1	8	-16
CC(CC(=O)Nc1ccc(Cl)c([N+](=O)[O-])c1)c1ccccc1 (centres undefined)	-21	91*	60*	6	8	66*
CCOc1ncccc1C(=O)OCC(=O)c1cccc(Br)c1	-5	24	-27	-1	-3	-17
O=C(NCCN1CCCCCC1)C1CCCN1S(=O)(=O)c1cccc2nsnc12 (centres undefined)	-1	61	-6	-1	1	-17
COCCN(C(=O)c1ccc(NC2CC2)c([N+](=O)[O-])c1)c1c(N)n(CC(C)C)c(=O)[nH]c1=O	-7	18	-16	1	1	5
CS(=O)(=O)Nc1cc2c3c(c1)CCC(=O)N3CCC2	-5	-1	0	0	0	-81
COC(=O)CC1C(=O)NCCN1C(=O)CSc1nc2ccc([N+](=O)[O-])cc2s1 (centres undefined)	-9	71*	-10	2	3	-11
CN(C)/C=C/c1oc2ccc(O)cc2c1[N+](=O)[O-]	0	52*	-8	0	0	-7
Cc1ccc(NC(=O)CN(C)S(=O)(=O)c2cccc3cccnc23)cc1C	-3	39*	-10	3	3	-20
COc1cc(NS(=O)(=O)c2ccc(C)cc2C)cc(OC)c1OC	-30	28	51*	8	6	30
